These results are taken from ChEMBL document CHEMBL1127809, “Pentamidine congeners. 2. 2-butene-bridged aromatic diamidines and diimidazolines as potential anti-Pneumocystis carinii pneumonia agents” (1994).

Common to all, as to assay type: functional
In experiment [1] the test system is Rattus norvegicus. The experiment is described as follows: In vivo anti-Pneumocystis carinii toxicity in rats administered intravenously at 10 mg/kg/day; 0 indicates no local, clinical, histologic toxicity. The method in brief: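 Host toxicity in immunosuppressed PCP rats dosed iv daily for 2 weeks. Animals were observed daily for health and well-being. Liver and kidney were examined by light microscopy for pathologic changes. Scoring: 0 = no local, clinical or histologic toxicity; 1+ = all survived, some local injection-site toxicity; 2+ = most survived, some severe distress, clinical toxicity and histopathology; 3+ = acute toxicity or decline with <50% deaths; 4+ = ≥50% deaths.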

Experiment [2] has as its system Rattus norvegicus. The experiment is described as follows: Anti- Pneumocystis carinii activity was measured as percentage of number of cysts counted per gram of lung tissue at a dose of 10 mg/kg/day. The method in brief:
(§1)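 Immunosuppressed rats with PCP; compound given by daily iv injection over 2 weeks at 10 mg/kg/day, or at 5 or 1 mg/kg/day where shown. Saline is the negative control and pentamidine the positive control. Cysts are counted per gram of lung tissue and expressed as % of the saline-treated control ± SE (n rats). Significance is given as P vs saline or vs pentamidine.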

For experiment [3], the species on record is Rattus norvegicus. Description: Anti-Pneumocystis carinii activity was measured as percentage of number of cysts counted per gram of lung tissue. Details: concentration or dose not given beside the values. A digest of the protocol: as §1
The test system of experiment [4] is Rattus norvegicus. Description: Anti- Pneumocystis carinii activity was measured as percentage of number of cysts counted per gram of lung tissue at a dose of 5.0 mg/kg/day. A digest of the protocol: as §1
The subject of experiment [5] is Rattus norvegicus. Description: Anti- Pneumocystis carinii activity was measured as percentage of number of cysts counted per gram of lung tissue at a dose of 1 mg/kg/day. A digest of the protocol:
as §1

The species named for experiment [6] is Rattus norvegicus. Description: Anti- Pneumocystis carinii activity was measured as percentage of number of cysts counted per gram of lung tissue. A digest of the protocol: as §1

“And” between values parts separate entries of the source, which are not always exact repeats. Equal values may be shown once. A value given as a limit tells only on which side of the number the result lay.

In the experiment with Rattus norvegicus [1] (route intravenous), `C(=C\COc1ccc(C2=NCCN2)cc1)/COc1ccc(C2=NCCN2)cc1.Cl.Cl` displayed a Toxicity of 0. Besides, the Control amounted to 1.38% with Rattus norvegicus [2], 1.22% in the experiment filed under Rattus norvegicus [3], 5.61% in the experiment on Rattus norvegicus [4] and 39.6% in the experiment with Rattus norvegicus [5].

For the compound `N=C(N)c1ccc(OCCCCCOc2ccc(C(=N)N)cc2)cc1` [PENTAMIDINE], the Control in the experiment listed under Rattus norvegicus [6] is <5.31% and <4.95%. In the experiment with Rattus norvegicus [1] (route intravenous), this compound displayed a Toxicity of 2.

With `C(=C/COc1ccc(C2=NCCN2)cc1)/COc1ccc(C2=NCCN2)cc1.Cl.Cl`, the Toxicity in the experiment on Rattus norvegicus [1] (route intravenous) worked out at 0. For the same compound, the Control in the experiment listed under Rattus norvegicus [3] worked out at 1.22%.

As to `COc1cc(C2=NCCN2)ccc1OC/C=C\COc1ccc(C2=NCCN2)cc1OC.Cl.Cl`, the Toxicity entry in the experiment on Rattus norvegicus [1] was “Local toxicity”. Also, the Control in the experiment listed under Rattus norvegicus [3] was 15.6%.

As for `COc1cc(C(=N)N)ccc1OC/C=C/COc1ccc(C(=N)N)cc1OC.Cl`, the Toxicity entry with Rattus norvegicus [1] is given as “Local toxicity”. In the experiment filed under Rattus norvegicus [3], this compound showed a Control of 35.5%.

Regarding `COc1cc(C(=N)N)ccc1OC/C=C\COc1ccc(C(=N)N)cc1OC.Cl.Cl`, the Toxicity in the experiment with Rattus norvegicus [1] (route intravenous) turned out to be 0. In the experiment listed under Rattus norvegicus [3], this compound yielded a Control of 21.4%.

`COc1cc(C2=NCCN2)ccc1OC/C=C/COc1ccc(C2=NCCN2)cc1OC.Cl.Cl`: in the experiment on Rattus norvegicus [1], the Toxicity result is “Toxic”. The compound also gave a Control in the experiment filed under Rattus norvegicus [3] of 1.5%.

In the experiment with Rattus norvegicus [1] (route intravenous), `Cl.Cl.N=C(N)c1ccc(OC/C=C\COc2ccc(C(=N)N)cc2)cc1` showed a Toxicity of 0. For the same compound, the Control in the experiment filed under Rattus norvegicus [3] worked out at 1.1%.

In the experiment with Rattus norvegicus [1] (route intravenous), `Cl.Cl.N=C(N)c1ccc(OC/C=C/COc2ccc(C(=N)N)cc2)cc1` displayed a Toxicity of 0. In the experiment filed under Rattus norvegicus [3], this compound registered a Control of 0.67%.
